Measurements taken from PMC8154199 (JACS Au, 2021).

Columns and labels:
[1] = tested on: P. falciparum strain Dd2; assay: Growth inhibition assay with highly synchronized P. falciparum, SYBR green; format: cell-based; conditions: Plasmodium falciparum, DD2, 72 h, read-out: IC50 P. falciparum Dd2
[2] = CID-ESI-MS stability of heme-drug complexes; format: binding; conditions: 4-heme m/z 960.2; AQ-heme m/z 971.3; CQ-heme m/z 935.4
Method in brief: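 Hematin was made fresh from hemin in 50% ammonia. Test compound stock was in ACN or water. Hematin and compound were mixed equimolar at 100 μM in CH3CN/H2O (50:50), then diluted to 50 μM in ACN/H2O/HCOOH (50:50:1). Samples were infused at 5 μL·min–1 into an orthogonal ESI-TOF. CID used capillary exit (cone) voltage 120–400 V in 20 V steps, and adduct stability responses were plotted against voltage.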

[3] = tested on: human fibroblasts hMRC-5; assay: Toxicity against human fibroblasts hMRC-5; format: cell-based; conditions: Fibroblast, read-out: IC50 hMRC-5
[4] = Probe solubility in aqueous ACN by absorbance kinetics; format: physicochemical; conditions: aqueous ACN solutions (Figure S16)
Method in brief: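 Solubility was assessed in 2% ACN by spectrophotometric absorbance kinetics over decreasing test compound concentrations, starting at 20 μM.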

In the case of `CCN(CC)CCCC(C)Nc1ccnc2cc(Cl)ccc12` (centres unmarked) [chloroquine, reference compound], the IC50 [1] is reported as 189 nM and the “residual complex at high fragmentor voltage (ion abundance)” value [2] is reported as “did not show a residual covalent adduct”.
With `CN(C)c1ccc2nc3ccc(=[N+](C)C)cc-3sc2c1` [methylene blue, reference compound] the IC50 [1] was 7 nM.
For `C#Cc1ccc(CC2=C(C)C(=O)c3ccccc3C2=O)cc1` [probe 11, 2-(4-ethynylbenzyl)-3-methylnaphthalene-1,4-dione], the IC50 [1] was 49 ± 15 nM and the IC50 [3] was > 64000 nM.
In the case of `C#Cc1ccc(C(=O)C2=C(C)C(=O)c3ccccc3C2=O)cc1` [probe 7], the IC50 [1] is reported as 1810 ± 302 nM, the IC50 [3] is reported as 20500 nM and the “solubility sequence, from the less to the most soluble” value [4] is reported as “probe 10 < probe 8 ≈ probe 7 < probe 9”.
